Experimental data from ChEMBL document CHEMBL1130158, “Alkyl-substituted amino acid amides and analogous di- and triamines: new non-peptide G protein activators” (J Med Chem, 1997).
pEC50: −log10 of the molar value. Each block holds one compound with its values, some of them ahead of it.

Legend:
HL-60 [1] = test: Efficacy expressed as maximal stimulation of GTP hydrolysis in HL-60 membranes at a concentration 30 uM; assay type: functional, Homo sapiens
Summary of the method: (§1)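 HL-60 cells grown in suspension, differentiated toward neutrophil-like cells with dibutyryl-cAMP (0.2 mM) for 48 h; membranes prepared and steady-state GTP hydrolysis measured with [γ-32P]GTP over increasing compound concentrations. Triplicate determinations, at least three independent experiments. Efficacy = maximal stimulation above basal activity, at the concentration giving maximal stimulation; pEC50 = -log half-maximal concentration, means ± SD.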

HL-60 [2] = test: -log of the half-maximal concentration for stimulation of GTPase in HL-60 membrane; assay type: functional; conditions: Homo sapiens; summary of the method: as §1
HL-60 [3] = test: Efficacy expressed as maximal stimulation of GTP hydrolysis in HL-60 membranes at a concentration 5 uM; assay type: functional, Homo sapiens; summary of the method: as §1
[4] = target: Histamine H1 receptor (Cavia porcellus) (UniProt P31389); test: Histamine activity against Histamine H1 receptor of guinea pig ileum; assay type: tissue-based
Histamine H1 receptor (Cavia porcellus), sequence (P31389 whole entry): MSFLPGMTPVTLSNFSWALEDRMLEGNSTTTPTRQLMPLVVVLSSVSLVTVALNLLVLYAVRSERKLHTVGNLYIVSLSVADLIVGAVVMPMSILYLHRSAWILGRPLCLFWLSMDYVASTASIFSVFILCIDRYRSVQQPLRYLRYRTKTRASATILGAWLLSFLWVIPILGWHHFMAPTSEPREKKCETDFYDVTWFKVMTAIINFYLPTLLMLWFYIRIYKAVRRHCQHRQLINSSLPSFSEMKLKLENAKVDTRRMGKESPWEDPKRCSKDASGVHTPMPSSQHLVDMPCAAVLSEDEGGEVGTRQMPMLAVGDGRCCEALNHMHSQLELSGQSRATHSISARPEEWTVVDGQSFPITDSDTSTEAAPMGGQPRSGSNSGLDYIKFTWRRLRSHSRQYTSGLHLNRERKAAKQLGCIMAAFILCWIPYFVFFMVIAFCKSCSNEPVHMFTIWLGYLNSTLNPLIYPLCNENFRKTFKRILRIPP

[5] = target: Histamine H3 receptor (Cavia porcellus) (UniProt Q9JI35); test: Histamine activity against Histamine H3 receptor of guinea pig ileum; assay type: tissue-based
Histamine H3 receptor (Cavia porcellus), sequence (Q9JI35 whole entry): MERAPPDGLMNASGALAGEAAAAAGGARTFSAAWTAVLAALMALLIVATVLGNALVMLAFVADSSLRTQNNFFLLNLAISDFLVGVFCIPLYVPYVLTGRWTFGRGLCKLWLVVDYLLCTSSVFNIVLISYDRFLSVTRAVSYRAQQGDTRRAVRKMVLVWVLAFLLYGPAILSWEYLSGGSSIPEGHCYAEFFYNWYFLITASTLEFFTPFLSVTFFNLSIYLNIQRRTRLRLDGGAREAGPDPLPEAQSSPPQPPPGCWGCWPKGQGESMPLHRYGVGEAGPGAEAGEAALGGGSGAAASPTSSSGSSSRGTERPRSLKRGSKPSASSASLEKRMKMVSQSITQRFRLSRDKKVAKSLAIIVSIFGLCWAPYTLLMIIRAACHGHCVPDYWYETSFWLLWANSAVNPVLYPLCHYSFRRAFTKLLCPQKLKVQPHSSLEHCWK

[6] = target: Muscarinic acetylcholine receptor M3 (Cavia porcellus) (UniProt Q8VH26); test: Affinity towards Muscarinic acetylcholine receptor M3 in guinea pig ileum; assay type: tissue-based
Muscarinic acetylcholine receptor M3 (Cavia porcellus), sequence (Q8VH26 1-587): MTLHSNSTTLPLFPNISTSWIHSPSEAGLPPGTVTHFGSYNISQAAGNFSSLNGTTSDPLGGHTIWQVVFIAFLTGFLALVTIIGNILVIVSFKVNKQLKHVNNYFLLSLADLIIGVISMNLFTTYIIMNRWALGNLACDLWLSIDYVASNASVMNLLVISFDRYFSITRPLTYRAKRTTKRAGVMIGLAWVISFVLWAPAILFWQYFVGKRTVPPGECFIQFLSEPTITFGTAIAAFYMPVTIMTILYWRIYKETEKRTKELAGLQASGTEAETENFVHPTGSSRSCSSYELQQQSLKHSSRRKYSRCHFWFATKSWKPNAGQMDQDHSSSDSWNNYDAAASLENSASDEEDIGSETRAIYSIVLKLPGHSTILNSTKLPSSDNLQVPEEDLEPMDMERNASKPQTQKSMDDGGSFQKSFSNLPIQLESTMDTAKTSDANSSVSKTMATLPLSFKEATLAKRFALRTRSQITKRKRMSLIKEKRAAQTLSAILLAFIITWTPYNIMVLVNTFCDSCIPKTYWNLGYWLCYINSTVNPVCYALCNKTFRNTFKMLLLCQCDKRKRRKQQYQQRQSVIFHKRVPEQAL

[7] = target: Histamine H2 receptor (Cavia porcellus) (UniProt P47747); test: Histamine activity against Histamine H2 receptor of guinea pig atrium; assay type: tissue-based; conditions: Cardiac atrium
Histamine H2 receptor (Cavia porcellus), sequence (P47747 whole entry): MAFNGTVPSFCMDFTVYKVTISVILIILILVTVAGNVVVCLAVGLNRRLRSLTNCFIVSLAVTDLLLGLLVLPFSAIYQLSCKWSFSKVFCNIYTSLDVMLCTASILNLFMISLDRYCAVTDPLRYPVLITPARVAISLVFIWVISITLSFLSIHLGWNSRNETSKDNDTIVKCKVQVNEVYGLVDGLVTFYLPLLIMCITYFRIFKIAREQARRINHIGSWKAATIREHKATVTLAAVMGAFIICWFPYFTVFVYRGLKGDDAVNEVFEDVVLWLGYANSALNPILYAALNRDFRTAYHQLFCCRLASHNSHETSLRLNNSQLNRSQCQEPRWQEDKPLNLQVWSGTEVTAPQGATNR

HL-60 [8] = test: Efficacy expressed as maximal stimulation of GTP hydrolysis in HL-60 membranes at a concentration 3 uM; assay type: functional, Homo sapiens; summary of the method: as §1
HL-60 [9] = test: Efficacy expressed as maximal stimulation of GTP hydrolysis in HL-60 membranes at a concentration 300 uM; assay type: functional, Homo sapiens
Summary of the method: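 Steady-state GTP hydrolysis of the membranes was measured over increasing compound concentrations in triplicate, across at least three independent experiments. Efficacy is the maximal stimulation above basal activity, with the concentration giving that maximum reported.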

HL-60 [10] = test: Efficacy expressed as maximal stimulation of GTP hydrolysis in HL-60 membranes at a concentration 20 uM; assay type: functional, Homo sapiens; summary of the method: as §1
HL-60 [11] = test: Efficacy expressed as maximal stimulation of GTP hydrolysis in HL-60 membranes at a concentration 10 uM; assay type: functional, Homo sapiens; summary of the method: as §1
HL-60 [12] = test: -log of the half-maximal concentration for stimulation of GTPase in HL-60 membrane (sensitive to PTX); assay type: functional; conditions: Homo sapiens
Summary of the method: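 Differentiated HL-60 cells (dibutyryl-cAMP 0.2 mM, 48 h) incubated overnight with pertussis toxin (200 ng/mL) or left untreated; membranes prepared and steady-state [γ-32P]GTP hydrolysis measured across increasing concentrations. PTX sensitivity judged by comparing treated with control membranes. Triplicates; pEC50 = -log half-maximal concentration, mean ± SD.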

HL-60 [13] = test: Efficacy expressed as maximal stimulation of GTP hydrolysis in HL-60 membranes at a concentration 2 uM; assay type: functional, Homo sapiens; summary of the method: as §1
HL-60 [14] = test: Efficacy expressed as maximal stimulation of GTP hydrolysis in HL-60 membranes at a concentration 7.5 uM; assay type: functional, Homo sapiens; summary of the method: as §1
HL-60 [15] = test: Efficacy expressed as maximal stimulation of GTP hydrolysis in HL-60 membranes at a concentration 0.75 uM; assay type: functional, Homo sapiens; summary of the method: as §1
[16] = target: Histamine H1 receptor (Cavia porcellus) (UniProt P31389); test: Histamine activity against H1 receptor of guinea pig ileum; assay type: tissue-based

pEC50 (HL-60 [2]): 5.60
Compound: CCCCCCCCCCCCNC(=O)C(N)CN (stereo unspecified)
Efficacy (HL-60 [11]): 131%

pEC50 (HL-60 [12]): 6.10
Compound: CCCCCCCCCCCCNC(=O)[C@H](N)CCCCN
Efficacy (HL-60 [3]): 108%

pEC50 (HL-60 [12]): 6.60
Compound: CCCCCCCCCCCCCCCCNCC(N)CCCCN (stereo unspecified)
Efficacy (HL-60 [15]): 84%

pEC50 (HL-60 [2]): 5.50
Compound: CCCCCCCCCCCCNC(=O)[C@@H](N)Cc1c[nH]cn1
Efficacy (HL-60 [10]): 125%

pEC50 (HL-60 [2]): 6.00
Compound: CCCCCCCCCCCCNCCN=C(N)N
Efficacy (HL-60 [14]): 128%

pEC50 (HL-60 [2]): 5.30
Compound: CCCCCCCCCCCCNC(=O)CNC(=O)CN
Efficacy (HL-60 [1]): 120%

pEC50 (HL-60 [12]): 6.30
Compound: CCCCCCCCCCCCCCCCNC(=O)[C@@H](N)CCCCN [LYCETAMINE]
Efficacy (HL-60 [13]): 90%

pEC50 (HL-60 [2]): 5.60 | -Log K [16]: 5.3
Compound: CCCCCCCCCCCCNC(=O)C(N)CCCN (stereo unspecified)
Efficacy (HL-60 [11]): 117%

The next lines start with the compound.

Compound: CCCCCCCCCCCCNC(=O)[C@@H](N)CCC(N)=O
Efficacy (HL-60 [1]): 110% | pEC50 (HL-60 [2]): 5.10

Compound: CCCCCCCCCCCCNCC(N)CCCN (stereo unspecified)
Efficacy (HL-60 [3]): 126% | pEC50 (HL-60 [2]): 6.00 | -Log K [4]: 5.4 | -Log K [5]: < 6 | -Log K [6]: 5.2 | -Log K [7]: 4.1

Compound: CCCCCCCCCCCCNCC(N)CCN (stereo unspecified)
Efficacy (HL-60 [8]): 128% | pEC50 (HL-60 [2]): 6.20

Compound: CCCCCCCCCCCCNC(=O)[C@@H](N)CCC/N=C(\N)N[N+](=O)[O-]
Efficacy (HL-60 [9]): 156%

Compound: CCCCCCCCCCCCNC(=O)CN
Efficacy (HL-60 [10]): 100% | pEC50 (HL-60 [2]): 5.40

Compound: CC[C@H](C)[C@H](N)C(=O)N[C@@H](CC(N)=O)C(=O)N[C@@H](CC(C)C)C(=O)N[C@@H](CCCCN)C(=O)N[C@@H](C)C(=O)N[C@@H](CC(C)C)C(=O)N[C@@H](C)C(=O)N[C@@H](C)C(=O)N[C@@H](CC(C)C)C(=O)N[C@@H](C)C(=O)N[C@@H](CCCCN)C(=O)N[C@@H](CCCCN)C(=O)N[C@H](C(=O)N[C@@H](CC(C)C)C(N)=O)[C@@H](C)CC
Efficacy (HL-60 [11]): 100% | pEC50 (HL-60 [12]): 5.50

Compound: CCCCCCCCCCCCNCC(N)CCCCN (stereo unspecified)
Efficacy (HL-60 [13]): 120% | pEC50 (HL-60 [12]): 6.30

Compound: CCCCCCCCCCCCNC(=O)[C@@H](N)CCCCN [N-DODECYL LYSINE AMIDE]
Efficacy (HL-60 [3]): 116% | pEC50 (HL-60 [12]): 6.10

Compound: CCCCCCCCCCCCNC(=O)[C@@H](N)CCCN=C(N)N
Efficacy (HL-60 [14]): 92% | pEC50 (HL-60 [2]): 6.10

Compound: CCCCCCCCCCCCNCCN
Efficacy (HL-60 [3]): 92% | pEC50 (HL-60 [2]): 6.00

Compound: CCCCCCCCCCCCNC(=O)C(N)CCN (stereo unspecified)
Efficacy (HL-60 [11]): 105% | pEC50 (HL-60 [2]): 5.90

Compound: CCCCCCCCCCCCCCNCC(N)CCCCN (stereo unspecified)
Efficacy (HL-60 [15]): 117% | pEC50 (HL-60 [12]): 6.60

Compound: CCCCCCCCCCCCCCNC(=O)[C@@H](N)CCCCN
Efficacy (HL-60 [8]): 100% | pEC50 (HL-60 [12]): 6.30
